Laboratory results as given in PubChem BioAssay.
Inconclusive results are not listed.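 How the source made its calls, unless noted: active means growth inhibition above 25% in both replicates, a cutoff set 3 SD above the mean; inconclusive means above 25% in only one replicate; inactive means the rest.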

Experiments:
[1] = S. cerevisiae growth inhibition in permissive medium (OD615), pilot counter-assay for S. cerevisiae lifespan shortening project, permissive growth control (AID 705); settings: OD615, 24 h, at 10 µM, stronger effect = higher value
In short: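 System: S. cerevisiae with engineered DeaD lifespan system. Medium: SC raffinose/galactose permissive medium. Doses: single compound dose of 10 µM, 0.25% DMSO final. Schedule: 24 h exposure, 30 °C. Measured by: OD615 turbidity read. Read-out: growth inhibition.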

[2] = S. cerevisiae growth inhibition in restrictive medium, OD615, pilot screen, restrictive growth control, yeast lifespan reduction project (AID 706;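 active means growth inhibition above a set limit, 3 SD over mean compound inhibition, in both replicates, cut at about 43% in these data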;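 further: modified DeaD lifespan yeast strain shifted to restrictive glucose medium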); settings: OD615, 48 h, at 10 µM, stronger effect = higher value
In short: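 Assay system – genetically modified Saccharomyces cerevisiae, DeaD replicative lifespan assay strain · Medium – CSMM-D glucose medium · Doses – 10 µM compound, 0.25% DMSO · Times – 4 h pre-incubation, 48 h exposure at 30 °C · Signal – optical density at 615 nm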

[3] = doxorubicin toxicity protection in MRP-1 cells – H69AR cells, CellTiter-Glo, duplicate, MRP-1 activator project, pilot screen (AID 807;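 active means viability increase at or above a cutoff of the median across tested compounds plus 3 SD, cut at about 8.5% in these data, passing the limit was not always enough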;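 further: compound pretreatment 18-22 h then 72 h combined with doxorubicin; 0% = doxorubicin alone and 100% = vehicle without doxorubicin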); settings: H69AR viability with doxorubicin, CellTiter-Glo luminescence; at 10 µM; stronger effect = higher value
[4] = viability of HCT116 without oncogenic beta-catenin – human colon tumor cells, pilot screen (AID 823;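 active means cell viability at or below a set limit in both duplicate runs, the limit being the all-compound median minus 4 SD, cut at about 23% in these data, passing the limit was not always enough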;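 further: 0% = wells killed by 20 µM Hyamine and 100% = untreated DMSO cell wells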); settings: HCT116 beta-catenin knockout viability, CellTiter-Glo, 60 h; at 10 µM; stronger effect = lower value
[5] = viability of PTEN-null HCT116 cells – cell-based, HCT116 clonal line, CellTiter-Glo, pilot screen (AID 824;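 active means viability at or below 27.92% in each of two runs, the all-compound median minus 4 SD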;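 further: 0% = 20 µM Hyamine control and 100% = vehicle cell control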); settings: HCT116 PTEN-deleted viability, 60 h, at 10 µM, stronger effect = lower value
[6] = RAM pathway blockade in budding yeast – dse1pr::URA3 reporter, 5-FOA selection, pilot screen (AID 869;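 active means inhibition over a set limit, the all-compound mean plus 3 SD, in both replicate runs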;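 further: 0% = DMSO wells with no growth and 100% = 10 µM 1-NA-PP1 with full growth; RAM network block rescues cells from 5-FOA so hits raise OD615 growth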); settings: S. cerevisiae dse1pr::URA3 5-FOA growth, OD615, 2 d; at 10 µM; stronger effect = higher value; strain carries analog-sensitive mutant Cbk1 kinase
[7] = RAM signaling pathway blockade in yeast – S. cerevisiae, Pdr1DBD-CYC8 efflux-inhibited sensitized strain, primary screen (AID 1298;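 active means RAM network inhibition above 8.4% in each of two replicates, 3 SD over the compound average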;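 further: 0% = DMSO untreated cells without growth and 100% = 10 µM 1-NA-PP1 full growth; higher means more yeast growth rescued from 5-FOA killing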); settings: S. cerevisiae cbk1-as DSE1-URA3 strain, 5-FOA growth OD615, 2 d; at 50 µM; stronger effect = higher value

COc1ccc(NC(=O)CSc2nnc(-c3ccc(C)cc3)n2N)cc1
inactive: growth inhibition [1] -3.98% | growth inhibition [2] -4.99% | viability increase [3] 0.54% | viability [4] 100% | viability [5] 92.8% | inhibition [6] 1.1% | RAM network inhibition [7] 2.69%

CCOC(=O)CC(=O)Nc1ccc(Br)cc1C(=O)O
inactive: growth inhibition [1] -18.4% | growth inhibition [2] -18.8% | viability increase [3] 1.24% | viability [4] 101% | viability [5] 97.2% | inhibition [6] 2.16% | RAM network inhibition [7] 7.52%

CC1CCc2nn(CC(=O)NCCCN3CCCCC3)cc2C1 (configuration not stated)
inactive: growth inhibition [1] -15.9% | growth inhibition [2] -10.3% | viability increase [3] -2.34% | viability [4] 105% | viability [5] 96.7% | inhibition [6] 1.18% | RAM network inhibition [7] 3.77%

Cc1ccc2c(c1)c1cccc3c1n2CCN3CCC(N)=O
inactive: growth inhibition [1] 4.29% | growth inhibition [2] 6.53% | viability increase [3] 1.41% | viability [4] 87.4% | viability [5] 87.2% | inhibition [6] 3.32% | RAM network inhibition [7] 9.34%

CC1CN(S(=O)(=O)c2ccc(C(=O)Nc3sc4c(c3C(N)=O)CCN(C)C4)cc2)CC(C)O1 (configuration not stated)
inactive: growth inhibition [1] -6.76% | growth inhibition [2] -7.93% | viability increase [3] -0.69% | viability [4] 91.9% | viability [5] 97.7% | inhibition [6] 1.35% | RAM network inhibition [7] 5.2%

CN(C)c1ccc(C2C3C(=O)NC(=O)C3ON2c2ccc(Cl)cc2)cc1 (configuration not stated)
inactive: growth inhibition [1] -0.19% | growth inhibition [2] 2.37% | viability increase [3] -0.83% | viability [4] 102% | viability [5] 98.6% | inhibition [6] 0.735% | RAM network inhibition [7] 4.07%

Cc1cc(=O)c2c(C)nn(-c3ccccc3)c2[nH]1
inactive: growth inhibition [1] -2.51% | growth inhibition [2] 2.11% | viability increase [3] -2.26% | viability [4] 96.7% | viability [5] 92.3% | inhibition [6] 2.23% | RAM network inhibition [7] 1.4%

Cn1c(C(=O)NCCCN2CCN(c3cccc(Cl)c3)CC2)cc2c(=O)n(C)c3ccccc3c21
inactive: growth inhibition [1] -2.52% | growth inhibition [2] -0.835% | viability increase [3] -2.92% | viability [4] 59.9% | viability [5] 59% | inhibition [6] -0.02% | RAM network inhibition [7] 7.94%

CC1CCN(CCCNC(=O)CN2CCN(Cc3ccc(Cl)cc3)C2=O)CC1
inactive: growth inhibition [1] -8.6% | growth inhibition [2] -8.52% | viability increase [3] -0.83% | viability [4] 90.8% | viability [5] 89.3% | inhibition [6] 2.27% | RAM network inhibition [7] 4.2%

c1coc(C2Nc3ccccc3-c3nc4ccccc4n32)c1 (configuration not stated)
inactive: growth inhibition [1] -27.2% | growth inhibition [2] -4.04% | viability increase [3] -4.32% | viability [4] 66.6% | viability [5] 68.1% | inhibition [6] 2.14% | RAM network inhibition [7] 8.31%

Cc1nc2sc(C(c3cccs3)N3CCN(Cc4ccccc4)CC3)c(O)n2n1 (configuration not stated)
inactive: growth inhibition [1] -7.44% | growth inhibition [2] -19.6% | viability increase [3] -1.47% | viability [4] 101% | viability [5] 89.8% | inhibition [6] -0.06% | RAM network inhibition [7] 4.97%

CC(C)N(Cc1nc(-c2ccc(Cl)cc2)no1)C(=O)CCCN1C(=O)c2ccccc2C1=O
inactive: growth inhibition [1] -14.4% | growth inhibition [2] -15.6% | viability increase [3] 5.41% | viability [4] 104% | viability [5] 91.6% | inhibition [6] 1.4% | RAM network inhibition [7] 6.24%

COc1ccc(CNC(=O)c2cnn3c(C(F)F)cc(C)nc23)cc1OC
inactive: growth inhibition [1] -6.09% | growth inhibition [2] 9.23% | viability increase [3] 0.02% | viability [4] 92.3% | viability [5] 86.2% | inhibition [6] 1.99% | RAM network inhibition [7] 2.31%

CC1(C)C(=O)OC(C(=O)c2ccccc2)C(C)(C)C1=O (configuration not stated)
inactive: growth inhibition [1] -7.95% | growth inhibition [2] -6.81% | viability increase [3] 0.07% | viability [4] 105% | viability [5] 94.8% | inhibition [6] 0.83% | RAM network inhibition [7] 2.22%

CCc1nc(C)cn1S(=O)(=O)c1cc(C)c(OC)cc1C
inactive: growth inhibition [1] -0.385% | growth inhibition [2] 0.98% | viability increase [3] 0.56% | viability [4] 102% | viability [5] 103% | inhibition [6] 1.69% | RAM network inhibition [7] 12.1%

CCOc1ccc(N(CC(=O)N2CCCC2)S(=O)(=O)c2c(C)noc2C)cc1
inactive: growth inhibition [1] -10.4% | growth inhibition [2] 3.47% | viability increase [3] -1.24% | viability [4] 98.3% | viability [5] 95.6% | inhibition [6] 1.08% | RAM network inhibition [7] 10.7%

C=CCn1c(C(C)NC(=O)COC)nc2ccccc21 (configuration not stated)
inactive: growth inhibition [1] -2.42% | growth inhibition [2] -4.71% | viability increase [3] -2.08% | viability [4] 98.7% | viability [5] 96.2% | inhibition [6] 0.935% | RAM network inhibition [7] 3.54%

COc1ccccc1CC1(C)NC(=O)N(CC(=O)N2CC(C)OC(C)C2)C1=O (configuration not stated)
inactive: growth inhibition [1] -25.5% | growth inhibition [2] -15% | viability increase [3] -0.71% | viability [4] 95.5% | viability [5] 97.9% | inhibition [6] 1.68% | RAM network inhibition [7] 1.34%

O=C(NCCCN1CCOCC1)c1ccc(CS(=O)(=O)c2ccc(Br)cc2)o1
inactive: growth inhibition [1] -9.31% | growth inhibition [2] -11% | viability increase [3] -0.56% | viability [4] 99.8% | viability [5] 96.2% | inhibition [6] 2.23% | RAM network inhibition [7] 3.6%

COc1ccc(-n2nc3cc(C)c(NC(=O)CC(C)C)cc3n2)cc1
inactive: growth inhibition [1] -7.39% | growth inhibition [2] -3.86% | viability increase [3] -0.97% | viability [4] 94% | viability [5] 92.2% | inhibition [6] 0.405% | RAM network inhibition [7] 3.76%

COc1ccc(N2CCN(c3nc4c(c(=O)[nH]c(=O)n4C)n3Cc3ccccc3Cl)CC2)cc1
inactive: growth inhibition [1] 4.9% | growth inhibition [2] -2.96% | viability increase [3] -2.71% | viability [4] 84.6% | viability [5] 75.3% | inhibition [6] 2.07% | RAM network inhibition [7] -1.3%

CCOC(=O)c1nn(-c2ccccc2)c(=O)c2c(N)scc12
inactive: growth inhibition [1] -4.99% | growth inhibition [2] -1.54% | viability increase [3] -3.93% | viability [4] 102% | viability [5] 107% | inhibition [6] 2.98% | RAM network inhibition [7] 4.03%

Nc1[nH]nc2nc(N3CCOCC3)nc(-c3ccccc3)c12
inactive: growth inhibition [1] -7.04% | growth inhibition [2] 4.65% | viability increase [3] -4.39% | viability [4] 88.2% | viability [5] 88.3% | inhibition [6] 2.38% | RAM network inhibition [7] 1.55%

O=C(NCc1ccc2c(c1)OCO2)Oc1ccccc1
inactive: growth inhibition [1] -1.34% | growth inhibition [2] 7.08% | viability increase [3] 0.33% | viability [4] 96.9% | viability [5] 101% | inhibition [6] 1.32% | RAM network inhibition [7] 2.53%

Cc1c(C)n(CC(O)CN2CCCCCC2)c2ccccc12 (configuration not stated)
inactive: growth inhibition [1] -14.9% | growth inhibition [2] -19.6% | viability increase [3] -4.25% | viability [4] 79.6% | viability [5] 81% | inhibition [6] 2.44% | RAM network inhibition [7] 1.09%

Cc1cccn2cc(-c3ccc(F)cc3)nc12
inactive: growth inhibition [1] 1.97% | growth inhibition [2] 15.1% | viability increase [3] -4.81% | viability [4] 87.2% | viability [5] 82.9% | inhibition [6] 1.56% | RAM network inhibition [7] -1.54%

Cc1noc(C(=O)N2CC3(C)CC2CC(C)(C)C3)c1Cl (configuration not stated)
inactive: growth inhibition [1] -13% | growth inhibition [2] -13.2% | viability increase [3] 0.45% | viability [4] 82.9% | viability [5] 83% | inhibition [6] -0.145% | RAM network inhibition [7] 5.28%

COC(=O)CCSCC(=O)Nc1nnc(C)s1
inactive: growth inhibition [1] 3.46% | growth inhibition [2] -7.57% | viability increase [3] -0.31% | viability [4] 108% | viability [5] 93.1% | inhibition [6] 3.05% | RAM network inhibition [7] 0.66%

O=C(CCN1CCc2ccccc2C1)Nc1ccccc1
inactive: growth inhibition [1] -6.32% | growth inhibition [2] -8.03% | viability increase [3] -4.06% | viability [4] 89.8% | viability [5] 89.3% | inhibition [6] 2.04% | RAM network inhibition [7] 2.39%

COc1ccc(-n2c(Cn3c(=O)sc4ccccc43)nnc2SC)cc1
inactive: growth inhibition [1] -12.1% | growth inhibition [2] -8.38% | viability increase [3] -2.26% | viability [4] 101% | viability [5] 89.6% | inhibition [6] 2.47% | RAM network inhibition [7] 1.33%

COCCn1c(=NC(=O)CSC(C)=O)sc2cc(OC)ccc21
inactive: growth inhibition [1] -27.6% | growth inhibition [2] 18.1% | viability increase [3] -6.74% | viability [4] 88% | viability [5] 83.8% | inhibition [6] 0.53% | RAM network inhibition [7] 0.96%

CCCCn1c(=O)n(CC(=O)Nc2ccc(C)c(Cl)c2)c(=O)c2c1ncn2Cc1ccco1
inactive: growth inhibition [1] -2.46% | growth inhibition [2] -24.8% | viability increase [3] 0.99% | viability [4] 72.2% | viability [5] 72.3% | inhibition [6] 2.23% | RAM network inhibition [7] 1.61%

CCCCNC(=O)CC1Nc2ccccc2NC1=O (configuration not stated)
inactive: growth inhibition [1] 5.04% | growth inhibition [2] 4.59% | viability increase [3] -2.91% | viability [4] 113% | viability [5] 93% | inhibition [6] 0.83% | RAM network inhibition [7] 5.83%

COc1cccc(-n2c(Cc3cc(=O)[nH]c(=O)[nH]3)nnc2SCc2cccnc2)c1
inactive: growth inhibition [1] -7.23% | growth inhibition [2] -2.88% | viability increase [3] 0.52% | viability [4] 106% | viability [5] 102% | inhibition [6] 0% | RAM network inhibition [7] 0.9%

O=C(C1CCC(CNc2c(N3CCOCC3)c(=O)c2=O)CC1)N1CCN(c2ccccc2)CC1 (configuration not stated)
inactive: growth inhibition [1] -0.4% | growth inhibition [2] -8.31% | viability increase [3] -1.19% | viability [4] 95.8% | viability [5] 83.7% | inhibition [6] 2.86% | RAM network inhibition [7] 1.31%

O=C(Cn1ncc2ccccc21)N1CCc2ccccc21
inactive: growth inhibition [1] -9.24% | growth inhibition [2] -14.6% | viability increase [3] -3% | viability [4] 72.2% | viability [5] 84.2% | inhibition [6] 1.26% | RAM network inhibition [7] 3.51%
